From PubChem BioAssay
Compounds with a hit are over-represented: about 4.2% of the library has one in this group of screens.
Fh CTSL1 inh: Fasciola hepatica cathepsin L1 inhibitors, primary screen, counter-screen for PFM18AAP inhibitor project, biochemical, QFRET, fluorogenic peptide substrate; recombinant F. hepatica cathepsin L1, Z-Leu-Arg-MCA fluorescence; 300,000 compounds, 0.49% hits; AID 1906, 2009; inhibition, % at 5.96 µM;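 active = inhibition above the mean of all tested compounds plus 3 SD, set per screening campaign, cut at about 17% in these data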;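 also: 0% = plate median of test compound wells and 100% = 1 µM Z-Phe-Ala-diazomethylketone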
HDAC3 inh: HDAC3 deacetylase inhibitors, primary screen, biochemical, fluorescence, cell-free homogeneous | 320,000 compounds, 0.15% hits | inhibition, % at 8.3 µM | AID 2718, 2010 | recombinant HDAC3, fluorogenic peptide/trypsin coupled; in the data active = inhibition above about 26%, passing the limit was not always enough
FXN GAA850 act: FXN promoter activators, primary screen, cell-based, luciferase luminescence, HEK293 lucGAA850; HEK293 lucGAA850 FXN promoter luciferase reporter, 24 h; percent of 10 µM SAHA response; activation, % at 6 µM; 360,000 compounds, 0.56% hits; AID 540364, 2011;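 active = activation above the average of all compounds screened plus 3 SD, cutoff fixed separately per campaign, cut at about 7.5% in these data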;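 also: 0% = DMSO wells and 100% = 10 µM SAHA wells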
M18AAP inhibitor: PfM18AAP inhibitors, malaria aminopeptidase, primary screen, biochemical, QFRET, recombinant enzyme. 290,000 compounds, 1.2% hits. H-Glu-NHMec fluorogenic cleavage. inhibition, % at 7.35 µM. AID 1822, 2009. M18 aspartyl aminopeptidase (Plasmodium falciparum 3D7);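 active = inhibition above the campaign mean inhibition over all tested compounds plus 3 SD, cut at about 28% in these data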;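 also: 0% = plate median of test compound wells and 100% = 2 mM ZnCl2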
AHR act: AHR activators, primary screen, cell-based, luminescence, luciferase reporter, human. Aryl hydrocarbon receptor (Homo sapiens), P35869. AHR-responsive luciferase reporter cells. activation, % at 5 µM. 320,000 compounds, 2.5% hits. AID 2796, 2010; in the data active = activation above about 47%;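 also: 0% = vehicle wells and 100% = reference agonist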
Target sequence (P35869 whole entry, looked up): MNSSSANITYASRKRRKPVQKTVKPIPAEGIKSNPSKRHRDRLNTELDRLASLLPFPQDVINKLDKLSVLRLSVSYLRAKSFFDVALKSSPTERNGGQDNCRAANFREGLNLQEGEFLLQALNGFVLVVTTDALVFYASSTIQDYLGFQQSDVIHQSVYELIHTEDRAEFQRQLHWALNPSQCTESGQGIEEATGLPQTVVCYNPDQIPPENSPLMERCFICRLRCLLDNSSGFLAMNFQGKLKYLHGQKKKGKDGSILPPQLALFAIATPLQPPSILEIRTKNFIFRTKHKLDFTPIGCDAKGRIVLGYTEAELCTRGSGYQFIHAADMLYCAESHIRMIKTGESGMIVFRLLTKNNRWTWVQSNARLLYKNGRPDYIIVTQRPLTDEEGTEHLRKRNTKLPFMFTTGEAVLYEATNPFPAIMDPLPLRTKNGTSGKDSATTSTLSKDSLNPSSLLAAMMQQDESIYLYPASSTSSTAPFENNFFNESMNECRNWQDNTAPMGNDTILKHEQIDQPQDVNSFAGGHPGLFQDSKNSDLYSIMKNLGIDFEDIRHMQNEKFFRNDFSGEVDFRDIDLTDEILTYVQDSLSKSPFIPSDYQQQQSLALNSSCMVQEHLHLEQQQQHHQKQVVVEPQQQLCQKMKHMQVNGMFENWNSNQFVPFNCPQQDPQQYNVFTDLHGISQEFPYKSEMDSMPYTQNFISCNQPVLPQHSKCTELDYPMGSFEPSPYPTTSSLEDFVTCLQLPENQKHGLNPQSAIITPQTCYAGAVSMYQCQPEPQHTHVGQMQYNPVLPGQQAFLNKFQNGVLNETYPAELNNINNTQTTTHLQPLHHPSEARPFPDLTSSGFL
SENP1 inh: human SENP1 catalytic domain inhibitors, primary screen, biochemical, FRET, uHTS. AID 624204, 2012. 360,000 compounds, 0.21% hits. recombinant SENP1 catalytic domain, CyPet-SUMO1-YPet FRET cleavage. inhibition, % at 10 µM;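 active = inhibition at least 30% at 10 µM, raw YFP signal under a set limit, fluorescence ratio 0.5 to 1.5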;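 also: 0% = enzyme with DMSO and 100% = no enzyme wells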
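System: Recombinant human SENP1 catalytic domain, His6-tagged | Incubation: Enzyme reaction for 50 min at room temperature, dark | Medium: Tris pH 8 with BME, BSA, NP40 and catalase | Also added: 25 nM SUMO1 FRET substrate | Compound: 10 µM single point, 0.5% DMSO | Measured by: FRET fluorescence in CFP and YFP emission channels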
An asterisk follows results filed as active.

CCc1nc2c(OCCc3cccc(OC)c3)cccn2c1N(C=O)Cc1ccc(OC)cc1 was read as FXN GAA850 act 3 and SENP1 inh -14.
Screening CCc1nnc(NC(=O)CSc2nc3[nH]ncc3c(=O)[nH]2)s1 returned Fh CTSL1 inh -12, HDAC3 inh -2, FXN GAA850 act 1, M18AAP inhibitor 31*, AHR act 2 and SENP1 inh 0.
`COC(=O)CCC(=O)N1CN2CN(C(=O)CCC(=O)OC)CC([N+](=O)[O-])(C2)C1` gave Fh CTSL1 inh 18*, HDAC3 inh -1, FXN GAA850 act 1, M18AAP inhibitor 1, AHR act 5 and SENP1 inh -3.
`O=C(Nc1nccs1)c1cn2ccccc2n1` gave Fh CTSL1 inh -3, HDAC3 inh -1, FXN GAA850 act 3, M18AAP inhibitor 6, AHR act 62* and SENP1 inh 0.
Screening Nc1nccnc1C(=O)OCC(=O)NC1CCCc2ccccc21 (stereo unspecified) returned HDAC3 inh -26, FXN GAA850 act 2, AHR act 1 and SENP1 inh -20.
For COc1cccc(N/N=C/c2cccc(Br)c2O)c1 the results were Fh CTSL1 inh 2, HDAC3 inh 7, FXN GAA850 act 3, M18AAP inhibitor -2, AHR act 17 and SENP1 inh -26.
CC1=C(C(=O)N(C(C)C)C(C)C)CC(CC(=O)NC2CC2)C(=O)N1Cc1ccc(F)cc1 (stereo unspecified) was read as SENP1 inh 4.
For CN1CCN2c3ccccc3CC(C#N)(C#N)C2C1 (stereo unspecified) the results were SENP1 inh 0.
Cn1ccsc1=NC(=O)c1ccccc1OC(F)F was read as Fh CTSL1 inh -1, HDAC3 inh 0, FXN GAA850 act 1, M18AAP inhibitor -1, AHR act 71* and SENP1 inh -1.
`O=C(COc1ccccc1)Nc1ccc(NC(=O)c2ccco2)cc1` gave Fh CTSL1 inh 1, HDAC3 inh -1, FXN GAA850 act 1, M18AAP inhibitor 6, AHR act 2 and SENP1 inh 0.
Screening COc1ccc(-n2ccnc(SCC(=O)NC3CCCC3)c2=O)cc1 returned Fh CTSL1 inh -4, HDAC3 inh 3, FXN GAA850 act 1, M18AAP inhibitor 7, AHR act 2 and SENP1 inh 2.
For O=c1c2[nH]c3ccc(Br)cc3c2ncn1CCCn1ccnc1 the results were Fh CTSL1 inh 1, HDAC3 inh 2, FXN GAA850 act -1, M18AAP inhibitor 14, AHR act 44 and SENP1 inh 1.
`Cc1[nH]c2ccccc2c1C(=O)COc1ccccc1F` gave Fh CTSL1 inh -1, HDAC3 inh -3, FXN GAA850 act 4, M18AAP inhibitor 3, AHR act 63* and SENP1 inh 0.
`COC(=O)CNc1ccc2c(c1)OCO2` gave Fh CTSL1 inh -2, HDAC3 inh 2, FXN GAA850 act 1, M18AAP inhibitor 31*, AHR act 4 and SENP1 inh -25.
`COc1cccc(CCC(=O)O)c1OC` gave Fh CTSL1 inh 19*, HDAC3 inh 2, FXN GAA850 act 1, M18AAP inhibitor 5, AHR act 4 and SENP1 inh 0.
Fc1ccc(Nc2nc(-c3ccncc3)nc3ccccc23)cc1 was read as Fh CTSL1 inh 6, HDAC3 inh -2, FXN GAA850 act 2, M18AAP inhibitor 3, AHR act 52* and SENP1 inh 4.
For CCCN(CCC)C(=O)c1cc(-c2ccc3c(c2)OCO3)nc2ccccc12 the results were Fh CTSL1 inh 4, HDAC3 inh 7, FXN GAA850 act -3, M18AAP inhibitor -6, AHR act 66* and SENP1 inh -3.
For COc1ccc(C2CC(c3cccs3)=NN2C(=O)CCl)cc1OC (stereo unspecified) the results were Fh CTSL1 inh 58*, HDAC3 inh 8, FXN GAA850 act -12, M18AAP inhibitor -2, AHR act 3 and SENP1 inh -26.
`CC(C)CC1Nc2ncnc(N3CCN(c4ccccn4)CC3)c2N(Cc2ccccc2)C1=O` (stereo unspecified) gave HDAC3 inh 6, FXN GAA850 act -1, AHR act 0 and SENP1 inh 1.
Screening CCCC(=Nc1ccc(N)cc1)C1=C(O)C(C(=O)OC)C(C)(C)CC1=O (stereo unspecified) returned Fh CTSL1 inh 7, HDAC3 inh -2, FXN GAA850 act 2, M18AAP inhibitor 19, AHR act 0 and SENP1 inh 44*.
Screening CC1(C(=O)NS(=O)(=O)c2ccc(F)cc2F)CCN1C(=O)Cc1cccc2ccccc12 (stereo unspecified) returned FXN GAA850 act 0 and SENP1 inh -2.
Screening O=C1C(=Cc2cccs2)C(=O)c2ccccc21 returned Fh CTSL1 inh -4, HDAC3 inh 5, FXN GAA850 act 1, M18AAP inhibitor 11, AHR act 12 and SENP1 inh 2.
`CCc1ccc(Nc2cc(C)nc3ncnn23)cc1` gave Fh CTSL1 inh 5, HDAC3 inh 1, FXN GAA850 act 1, M18AAP inhibitor 1, AHR act 3 and SENP1 inh -1.
`O=C(NNC(=S)NCCc1ccccc1)c1ccc(Br)s1` gave Fh CTSL1 inh 18*, HDAC3 inh 2, FXN GAA850 act 2, M18AAP inhibitor 3, AHR act 1 and SENP1 inh 2.
Screening CN(CC(=O)Nc1cccc(F)c1)C(=O)/C=C/c1ccc2ccccc2n1 returned Fh CTSL1 inh 1, HDAC3 inh -10, FXN GAA850 act 1, M18AAP inhibitor -9, AHR act 17 and SENP1 inh -3.
For Cc1cc2nc(-c3ccc(=O)[nH]c3)n(Cc3ccccc3)c2cc1C the results were Fh CTSL1 inh 2, HDAC3 inh -1, FXN GAA850 act 0, M18AAP inhibitor 0, AHR act 79* and SENP1 inh -7.
Screening O=C(CCc1nnc(C2CCCCC2)o1)N1CCC(Oc2cccnc2)CC1 returned Fh CTSL1 inh -19, HDAC3 inh -5, FXN GAA850 act 2, M18AAP inhibitor -10, AHR act 1 and SENP1 inh 0.
Cc1ccc2c(c1)c(=O)c1c3n2CCN(C(=O)CCl)C3CC1 (stereo unspecified) was read as Fh CTSL1 inh 77*, HDAC3 inh -10, FXN GAA850 act 0, M18AAP inhibitor -11, AHR act 4 and SENP1 inh -17.
For Cc1ccsc1/C=N/Nc1nc2ccccc2s1 the results were Fh CTSL1 inh 4, FXN GAA850 act 3, M18AAP inhibitor 13, AHR act 71* and SENP1 inh -3.
